From PubChem BioAssay
STEP inh: blocks human striatal-enriched tyrosine phosphatase; P54829; recombinant STEP, OMFP fluorogenic substrate, fluorescence; inhibition, % at 20 µM; 0.25% of 360,000 active; AID 588621;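 active means inhibition at 20 µM, scaled per plate between control wells, above about 37%, limit read from the data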;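 further: 0% = DMSO with enzyme and substrate and 100% = substrate only without enzyme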
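System: STEP phosphatase, cell-free reaction; Buffer or medium: Bis-Tris pH 6.0 buffer with DTT, detergent; Incubation: 20 min at room temperature, dark; Measured by: fluorescence, 480/540 nm.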
LMPTP inh: blocks human LMPTP phosphatase. P24666. recombinant LMPTP-A, OMFP fluorogenic substrate, fluorescence intensity. inhibition, % at 20 µM. 0.22% of 360,000 active;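 active means compounds that cut the enzyme signal by at least half of the control window in the single-dose screen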;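 further: plate controls were DMSO wells with enzyme plus substrate for no effect and substrate without enzyme for full effect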
Target sequence (P24666 whole entry, looked up): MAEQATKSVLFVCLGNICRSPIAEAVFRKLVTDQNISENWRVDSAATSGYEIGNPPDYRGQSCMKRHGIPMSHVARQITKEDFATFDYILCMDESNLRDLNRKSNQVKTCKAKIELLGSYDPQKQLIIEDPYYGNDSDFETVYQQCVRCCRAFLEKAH
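Test system: LMPTP-A phosphatase enzyme; input: 0.625 nM LMPTP-A final; reagent: OMFP substrate, 400 µM final; compound dosing: 20 µM single dose, 3% DMSO; incubation: 50 min dark incubation at room temperature; measured by: endpoint fluorescence intensity from OMFP dephosphorylation; measure: % inhibition relative to no-enzyme and uninhibited control wells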
SUMO1-SIM PPI: modulators of human SUMO1-mediated protein-protein interactions. P63165. SUMO1 binding to a labelled peptide, TR-FRET, 1 h. inhibition, % at 20 µM. 0.33% of 360,000 active. AID 602429; in the data active means inhibition above about 37%
Target sequence (P63165 whole entry, looked up): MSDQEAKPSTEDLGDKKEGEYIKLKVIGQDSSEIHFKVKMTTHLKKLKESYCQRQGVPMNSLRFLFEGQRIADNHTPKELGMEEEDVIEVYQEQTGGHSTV
Scp-1 inhibitor: blocks human Scp-1 phosphatase activity; Recombinant Scp1, phosphopeptide, malachite green phosphate absorbance; inhibition, % at 20 µM; 0.88% of 340,000 active; AID 493091;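 active means inhibition above about 50% at 20 µM, limit read from the data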;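 further: plate controls were DMSO wells with enzyme for no effect and wells lacking enzyme for full effect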
Target sequence (Q9GZU7 76-261 limits assumed): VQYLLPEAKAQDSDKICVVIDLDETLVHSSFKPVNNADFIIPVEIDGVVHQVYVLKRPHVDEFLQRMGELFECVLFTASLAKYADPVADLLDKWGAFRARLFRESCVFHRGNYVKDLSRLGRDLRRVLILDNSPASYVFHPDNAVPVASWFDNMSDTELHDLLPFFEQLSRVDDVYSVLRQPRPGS
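System: truncated SCP-1 phosphatase (76-261aa); medium: Tris acetate buffer pH 5.5 with MgCl2 and Tween-20; incubation: 45 min room-temperature reaction, 5 min colour, 30 min stabiliser; compound: single 20 µM dose, 1% DMSO; reagent: Phosphorylated 17-residue peptide substrate; read-out: % inhibition at 20 µM; technique: colorimetric free-phosphate detection, absorbance 630 nm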
DNMT1 block: DNMT1 (human) enzyme inhibition | DNMT1 molecular beacon, Hinp1I cleavage, fluorescence | inhibition (reported as % activation of signal), % at 10 µM | 0.83% of 360,000 active | AID 588458; in the data active means inhibition above about 50%
CSN deneddyl inh: blocks human CSN-mediated cullin deneddylation. AID 651999. 0.38% of 360,000 active. Purified CSN, SCF-Nedd8-OG deneddylation, fluorescence polarization. Q92905. inhibition, % at 12.5 µM;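 active means pattern-corrected inhibition above about 35%, with an unprinted fluorescence ratio check between 0.5 and 1.5, limit read from the data, passing the limit was not always enough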;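 further: 0% = enzyme with substrate and 100% = substrate without enzyme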
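Test system: purified human Csn5 enzyme expressed in HEK293T cells. Amount: 0.24 nM enzyme. Reagent: SCFSkp2-Nedd8OG substrate at 10 nM final. Schedule: 90 min incubation of compound, enzyme and substrate at room temperature. Detection: fluorescence polarization. Read-out: % inhibition of substrate cleavage by Csn5.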
Scp-1 conf: Scp-1 (human) inhibition, single-dose confirmed; shares compounds with Scp-1 inhibitor; inhibition, % at 20 µM; recombinant SCP-1 catalytic domain, phosphate release, malachite green absorbance; AID 540281; 61% of 2,500 active;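 further: plate controls were DMSO with enzyme for no effect and buffer wells lacking enzyme for full effect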
MG interference: interferes with malachite green readout, flagging false Scp-1 hits; shares compounds with Scp-1 inhibitor; Colorimetric interference counterscreen, malachite green absorbance 630 nm; apparent inhibition (interference), % at 20 µM; 2,500 tested, under 10 active;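 further: compounds added after enzyme reaction finished so only phosphate colour detection is probed; plate controls were DMSO wells with completed Scp-1 reaction for no effect and substrate wells lacking enzyme for full effect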
Scp1 DSF: Scp-1 (human) binding by thermal shift; shares compounds with Scp-1 inhibitor; thermal shift relative to vanadate control, % at 40 µM; AID 540329; 25% of 1,500 active; Recombinant SCP1, Sypro Orange thermal shift Tm;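 active means substances whose mean melting-temperature shift, as a percentage of the reference inhibitor's shift, reaches about 5.3%, limit read from the data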;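 further: 0% = Tm of DMSO wells and 100% = Tm with sodium orthovanadate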
* marks the source's active call; other numbers are inactive results; / = not tested or not shown. An excerpt weighted towards active compounds, which were near 1.9% of everything screened.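 How the source made its calls, unless noted: active means inhibition of at least 30% at 20 µM; inactive means the rest.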

SMILES	STEP inh	LMPTP inh	SUMO1-SIM PPI	Scp-1 inhibitor	DNMT1 block	CSN deneddyl inh	Scp-1 conf	MG interference	Scp1 DSF
COc1ccc(N2CCN(CC(=O)NCc3ccccc3)CC2)cc1	0.9	0.9	0.9	-0.7	2.5	-1.6	/	/	/
Cc1cccc(C)c1NC(=O)C1c2ccccc2OCC(=O)N1Cc1ccccc1 (stereo not drawn)	/	-1.0	-5.6	/	/	1.0	/	/	/
CC(=O)c1nnn(-c2ccccc2C#N)c1C	-3.1	-2.1	-3.1	65.3*	0.7	2.5	-1.9	-7.9	/
CC(C)(C)OC(=O)n1cc(C(=O)c2ccccc2O)cn1	-1.6	-0.4	-2.2	-3.4	0.8	5.4	/	/	/
CC[n+]1c(C)cc2c(sc3ccccc32)c1C	-2.6	1.1	-5.3	63.0*	0.5	3.5	-18.8	-15.0	/
COc1ccccc1CNC(=O)COC(=O)c1cc(C)nc2ccccc12	-4.3	-0.1	-14.9	-0.2	-1.0	-3.5	/	/	/
CNC(=O)c1ccc(-c2cc(C(F)(F)F)nn2C)s1	0.5	0.6	-8.5	-3.1	2.6	-0.6	/	/	/
Cc1ccc(S(=O)(=O)N2CCN(C(=O)COC(=O)CCOc3ccccc3C)CC2)c(C)c1	0.3	0.2	0.5	66.0*	-1.0	-0.7	85.9*	-17.0	-19.6
COc1ccc(C(=O)OCC(=O)NCc2ccco2)cc1OC	2.0	3.8	11.1	55.5*	28.9	7.7	52.5*	-16.4	-2.9
O=C(COc1ccccc1)Nc1ccccc1F	-1.7	-1.7	3.4	-7.0	-1.4	0.5	/	/	/
CCOc1ccccc1/C=C\c1nc(O)c([N+](=O)[O-])c(=O)[nH]1	1.2	-0.3	-17.5	-10.0	2.4	4.6	/	/	/
Cc1ccc(C(c2ccc(C)c(C)c2)C(O)C2OC(=O)C(O)C2O)cc1C (stereo not drawn)	0.4	3.0	4.2	53.0*	11.8	-2.8	22.7	-5.4	/
CCOc1ccc(-c2nnn(CC(=O)NCc3ccccc3)n2)cc1	0.6	1.8	2.2	57.2*	4.4	4.5	-9.0	-21.6	/
O=C(CCCN1C(=O)/C(=C\c2cccs2)SC1=S)Nc1ccc(O)cc1C(=O)O	18.1	0.1	2.6	9.1	-0.3	4.3	/	/	/
NC(=O)c1nsc(C(=O)N(Cc2cccnc2)C(C(=O)NCc2ccc(F)cc2)c2ccc(F)cc2)c1N (stereo not drawn)	2.3	-0.2	-18.3	-0.8	1.0	-2.3	/	/	/
COC(=O)c1ccc(CNC(=O)CSc2nnc(COc3ccccc3)n2C)o1	4.6	-1.6	2.1	6.8	-1.9	-1.5	/	/	/
O=C(NS(=O)(=O)c1ccccc1)c1cccc(Br)c1	-1.8	-1.6	4.6	61.9*	1.6	-1.1	-4.9	-9.5	/
O=C1NC(=Nc2ccc(O)cc2)S/C1=C/c1ccco1	1.2	1.4	1.7	3.2	6.0	5.2	/	/	/
Cc1cccc(C(=O)OCC(=O)NCc2cccs2)c1	-0.6	-1.6	1.1	-0.5	2.5	-0.7	/	/	/
C=CCSc1nnc(NC(=O)CSc2nc(CCC)cc(=O)[nH]2)s1	-1.8	-1.0	0.0	52.8*	-0.9	-1.4	6.6	-4.9	/
Cn1c(SCC(=O)Nc2ccccc2)nc(O)cc1=O	2.5	-0.8	7.3	-4.4	-6.8	6.6	-6.8	-3.5	/
CN(C)C(=O)COC(=O)c1ccc(S(=O)(=O)NCc2ccco2)cc1	5.0	-1.0	5.1	75.1*	43.8	3.6	54.4*	-10.1	-16.1
